ChEMBL document CHEMBL4130484, “Identification and optimization of novel 6-acylamino-2-aminoquinolines as potent Hsp90 C-terminal inhibitors” (Eur J Med Chem, 2017)
In brackets after ≈: the same amount, converted by molar mass. Activity calls are given as the source filed them. No cut-off for these calls is given here.

Tests used:
[1] = Permeability coefficient of the compound at pH 7.4 by double-sink PAMPA; format: ADME; settings: read-out: permeability
How it was run: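 Double-sink PAMPA at pH 7.4 on a PAMPA Explorer instrument; Pe reported as mean ± SD, n = 3.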

[2] = target: T1, Heat shock protein HSP90 (Homo sapiens) (UniProt P07900+P08238); assay: Inhibition of HSP90 C-terminal in human MCF7 cells assessed as reduction in CDK6 protein expression incubated for 24 hrs by Western blot method; format: cell-based
How it was run: (§1)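 MCF7 cells incubated 24 h with various concentrations, then client protein levels read by Western blot. β-Actin served as loading control. AT13387 (1.0 µM), an N-terminal Hsp90 inhibitor, was the positive control.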

[3] = system: MCF7; assay: Induction of apoptosis in human MCF7 cells assessed as viable cells level at 5 uM incubated for 24 hrs by Annexin V-FITC and propidium iodide staining based flow cytometry (reference value: 93.37%); format: functional
[4] = system: MCF7; assay: Inhibition of cell migration in human MCF7 cells incubated for 24 hrs by wound healing assay; format: functional, cell-based
How it was run: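 Wound healing in MCF7 cells: the monolayer was scratched with a 200 µL sterile pipette tip, treated 24 h at various concentrations, then imaged.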

[5] = target: T1, Heat shock protein HSP90 (Homo sapiens); assay: Inhibition of HSP90 C-terminal in human MCF7 cells assessed as reduction in ERK protein expression incubated for 24 hrs by Western blot method; format: cell-based; how it was run: as §1
[6] = system: MCF7; assay: Induction of apoptosis in human MCF7 cells assessed as necrotic cells level at 2.5 uM incubated for 24 hrs by Annexin V-FITC and propidium iodide staining based flow cytometry (reference value: 0.51%); format: functional
[7] = system: 4T1; assay: Antitumor activity against mouse 4T1 cells implanted in BALB/c mouse assessed as inhibition of tumor growth at 30 mg/kg/day, ip for 2 weeks measured every 2 days; format: functional; settings: 4T1, ip, read-out: TGI
How it was run: (§2)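 BALB/c mice bearing 4T1 breast tumors were dosed ip daily for 2 weeks with vehicle, 10 or 30 mg/kg, starting once mean tumor volume reached 50 mm³. Tumor diameters were measured every two days; TGI derived.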

[8] = system: MCF7; assay: Induction of apoptosis in human MCF7 cells assessed as late apoptotic cells level at 5 uM incubated for 24 hrs by Annexin V-FITC and propidium iodide staining based flow cytometry (reference value: 4.19%); format: functional
[9] = system: MCF7; assay: Induction of apoptosis in human MCF7 cells assessed as viable cells level at 10 uM incubated for 24 hrs by Annexin V-FITC and propidium iodide staining based flow cytometry (reference value: 93.37%); format: functional
[10] = system: MCF7; assay: Induction of apoptosis in human MCF7 cells assessed as early apoptotic cells level at 2.5 uM incubated for 24 hrs by Annexin V-FITC and propidium iodide staining based flow cytometry (reference value: 1.93%); format: functional
[11] = Distribution coefficient, log D of the compound at pH 7.4; format: physicochemical; settings: octanol/water
How it was run: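 Log D at pH 7.4 measured on a PULSE platform.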

[12] = system: MCF7; assay: Induction of apoptosis in human MCF7 cells assessed as early apoptotic cells level at 5 uM incubated for 24 hrs by Annexin V-FITC and propidium iodide staining based flow cytometry (reference value: 1.93%); format: functional
[13] = system: 4T1; assay: Antitumor activity against mouse 4T1 cells implanted in BALB/c mouse assessed as inhibition of lung metastasis at 30 mg/kg/day, ip for 2 weeks measured every 2 days by H and E staining; format: functional, organism-based
How it was run: (§3)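 4T1 tumor-bearing BALB/c mice were dosed ip daily for 2 weeks with vehicle, 10 or 30 mg/kg, starting at mean tumor volume 50 mm³. Lung tissue was then examined for metastasis.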

[14] = system: MCF7; assay: Antiproliferative activity against human MCF7 cells incubated for 72 hrs by MTT assay; format: functional, cell-based; settings: MCF7, 72 h
How it was run: (§4)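 MTT antiproliferation assay in MCF7 and SKBr3 breast cancer cells; IC50 determined.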

[15] = system: SK-BR-3; assay: Antiproliferative activity against human SKBR3 cells incubated for 72 hrs by MTT assay; format: functional, cell-based; settings: SK-BR-3, 72 h; how it was run: as §4
[16] = system: MCF7; assay: Induction of heat shock response in human MCF7 cells assessed as effect on HSP90 protein expression at 1 to 10 uM incubated for 24 hrs by Western blot method; format: cell-based; settings: mcf7, 24 h; how it was run: as §1
[17] = system: MCF7; assay: Induction of apoptosis in human MCF7 cells assessed as early apoptotic cells level at 10 uM incubated for 24 hrs by Annexin V-FITC and propidium iodide staining based flow cytometry (reference value: 1.93%); format: functional
[18] = system: MCF7; assay: Induction of apoptosis in human MCF7 cells assessed as necrotic cells level at 5 uM incubated for 24 hrs by Annexin V-FITC and propidium iodide staining based flow cytometry (reference value: 0.51%); format: functional
[19] = system: 4T1; assay: Antitumor activity against mouse 4T1 cells implanted in BALB/c mouse assessed as inhibition of lung metastasis at 10 mg/kg/day, ip for 2 weeks measured every 2 days by H and E staining; format: functional, organism-based; how it was run: as §3
[20] = system: MCF7; assay: Induction of apoptosis in human MCF7 cells assessed as viable cells level at 2.5 uM incubated for 24 hrs by Annexin V-FITC and propidium iodide staining based flow cytometry (reference value: 93.37%); format: functional
[21] = system: Mus musculus; assay: Toxicity in BALB/c mouse implanted with mouse 4T1 cells assessed as induction of body weight loss at 10 mg/kg/day, ip for 2 weeks measured every 2 days; format: organism-based; settings: in vivo
How it was run: (§5)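 4T1 tumor-bearing BALB/c mice were given vehicle, 10 or 30 mg/kg ip daily for 2 weeks from mean tumor volume 50 mm³. Body weight was monitored during treatment.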

[22] = system: MCF7; assay: Induction of apoptosis in human MCF7 cells assessed as late apoptotic cells level at 2.5 uM incubated for 24 hrs by Annexin V-FITC and propidium iodide staining based flow cytometry (reference value: 4.19%); format: functional
[23] = system: MCF7; assay: Induction of heat shock response in human MCF7 cells assessed as effect on HSP70 protein expression at 1 to 10 uM incubated for 24 hrs by Western blot method; format: cell-based; settings: mcf7, 24 h; how it was run: as §1
[24] = Intrinsic aqueous solubility of the compound; format: physicochemical
How it was run: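 Intrinsic aqueous solubility determined on a Gemini Profiler instrument.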

[25] = system: MCF7; assay: Induction of apoptosis in human MCF7 cells assessed as necrotic cells level at 10 uM incubated for 24 hrs by Annexin V-FITC and propidium iodide staining based flow cytometry (reference value: 0.51%); format: functional
[26] = system: Mus musculus; assay: Toxicity in BALB/c mouse implanted with mouse 4T1 cells assessed as induction of body weight loss at 30 mg/kg/day, ip for 2 weeks measured every 2 days; format: organism-based; settings: in vivo; how it was run: as §5
[27] = system: MCF7; assay: Induction of apoptosis in human MCF7 cells assessed as late apoptotic cells level at 10 uM incubated for 24 hrs by Annexin V-FITC and propidium iodide staining based flow cytometry (reference value: 4.19%); format: functional
[28] = target: T1, Heat shock protein HSP90 (Homo sapiens); assay: Inhibition of HSP90 C-terminal in human MCF7 cells assessed as reduction in Akt protein expression incubated for 24 hrs by Western blot method; format: cell-based; how it was run: as §1
[29] = system: 4T1; assay: Antitumor activity against mouse 4T1 cells implanted in BALB/c mouse assessed as inhibition of tumor growth at 10 mg/kg/day, ip for 2 weeks measured every 2 days; format: functional; settings: 4T1, ip, read-out: TGI; how it was run: as §2

Cc1cc(NCCN2CCCCC2)nc2ccc(NC(=O)c3ccc(Cl)c(Cl)c3)cc12
Papp [1]: 47.3 ×10⁻⁶ cm/s | inhibition [2]: Dose-dependent effect | Activity [3]: 78.86% | inhibition [4]: Dose-dependent effect | inhibition [5]: Dose-dependent effect | Activity [6]: 0.8% | inhibition in vivo at 30 mg/kg/day [7]: 47% | Activity [8]: 12.8% | Activity [9]: 42.69% | Activity [10]: 1.57% | logD [11]: 2.72 | Activity [12]: 5.21% | inhibition [13]: Active | IC50 [14]: 1190 nM | IC50 [15]: 1800 nM | Activity [16]: Non-Toxic | Activity [17]: 20.22% | Activity [18]: 3.13% | inhibition [19]: Active | Activity [20]: 93.3% | Activity [21]: Non-Toxic | Activity [22]: 4.33% | Activity [23]: Non-Toxic | solubility [24]: 70.8 µg/mL (≈ 155 µM) | Activity [25]: 5.5% | Activity [26]: Non-Toxic | Activity [27]: 31.59% | inhibition [28]: Dose-dependent effect | inhibition in vivo at 10 mg/kg/day [29]: 26%
